The source made the active and inactive calls. No cut-off for these calls is given here.
Key:
dengue virus type 2 [1] = assay: Antiviral activity against Dengue virus serotype 2 New Guinea C infected at 50 TCID50 in human HuH7 cells assessed as inhibition of viral replication and 72 hrs later re-infected pre-seeded HuH7 cells with viral supernatant collected from previous infected and measured after 72 hrs by immunodetection assay; format: functional, organism-based; conditions: Huh-7, 72 h
Method in brief: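 Huh-7 cells infected with 50 TCID50 DENV-2 in presence of serial compound dilutions; after 72 h supernatants used to infect preseeded Huh-7 cells for a second infection cycle; replication read after further 72 h by immunoenzymatic assay with monoclonal antibody to conserved viral E antigen region. IC50 from at least two experiments, mean ± SD.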

[2] = Cytotoxicity against human HuH7 cells assessed as reduction in cell viability by measuring ATP level measured after 72 hrs by CellTiter-Glo luminescent assay; format: cell-based, Huh-7
Method in brief: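 Huh-7 cells; viable cell number determined from cellular ATP content by CellTiter-Glo 2.0 luminescence; CC50 derived.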

[3] = target: T1, ATP-dependent RNA helicase DDX3X (Homo sapiens, UniProt O00571); assay: Inhibition of recombinant full length human His-tagged DDX3X expressed in Escherichia coli using dsRNA as substrate measured after 40 mins in presence of ATP by FRET assay
Target sequence in this assay (O00571 whole entry): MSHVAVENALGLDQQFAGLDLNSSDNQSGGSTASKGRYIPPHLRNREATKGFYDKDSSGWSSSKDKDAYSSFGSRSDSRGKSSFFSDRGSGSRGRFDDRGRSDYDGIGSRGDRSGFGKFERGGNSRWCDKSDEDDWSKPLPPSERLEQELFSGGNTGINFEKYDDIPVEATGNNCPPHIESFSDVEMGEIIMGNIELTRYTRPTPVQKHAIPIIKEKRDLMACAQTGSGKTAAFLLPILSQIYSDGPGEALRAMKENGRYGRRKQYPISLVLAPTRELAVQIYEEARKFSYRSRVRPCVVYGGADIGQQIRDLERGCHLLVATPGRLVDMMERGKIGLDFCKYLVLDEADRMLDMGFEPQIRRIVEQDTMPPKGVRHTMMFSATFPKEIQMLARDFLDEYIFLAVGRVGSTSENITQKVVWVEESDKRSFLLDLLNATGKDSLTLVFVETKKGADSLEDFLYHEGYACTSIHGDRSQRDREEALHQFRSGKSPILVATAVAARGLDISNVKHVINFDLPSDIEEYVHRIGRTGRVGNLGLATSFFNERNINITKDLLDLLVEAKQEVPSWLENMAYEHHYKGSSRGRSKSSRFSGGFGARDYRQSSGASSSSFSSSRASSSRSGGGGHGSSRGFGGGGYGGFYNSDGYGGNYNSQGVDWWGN

in vitro = conditions: human
dengue virus type 2 [4] = assay: Antiviral activity against Dengue virus serotype 2 New Guinea C infected at 100 TCID50 in human HuH7 cells assessed as cytopathic effect by measuring increase in viable cells at 0.1 to 20 uM measured up to 24 hrs by Alexa fluor 488 based confocal microscopy; format: functional, organism-based; conditions: Huh-7
dengue virus type 2 [5] = assay: Antiviral activity against Dengue virus serotype 2 New Guinea C infected at 100 TCID50 in human HuH7 cells assessed as reduction in number of dsRNA positive cells at 0.1 to 20 uM measured up to 24 hrs by Alexa fluor 488 dye based confocal microscopy; format: functional, organism-based; conditions: Huh-7
dengue virus type 2 [6] = assay: Antiviral activity against Dengue virus serotype 2 New Guinea C infected at 100 TCID50 in human HuH7 cells assessed as reduction in number of NS3 positive cells at 0.1 to 20 uM measured up to 24 hrs by Alexa fluor 488 dye based confocal microscopy; format: functional, organism-based; conditions: Huh-7
dengue virus type 2 [7] = assay: Antiviral activity against Dengue virus serotype 2 New Guinea C infected at 100 TCID50 in human HuH7 cells assessed as reduction in number of NS5 positive cells at 0.1 to 20 uM measured up to 24 hrs by Alexa fluor 488 dye based confocal microscopy; format: functional, organism-based; conditions: Huh-7
dengue virus type 2 [8] = assay: Antiviral activity against Dengue virus serotype 2 New Guinea C infected at 100 TCID50 in human HuH7 cells assessed as increase in viable cells at 20 uM measured at 48 to 72 hrs post-infection by Alexa fluor 488 dye based confocal microscopy; format: functional, organism-based; conditions: Huh-7
Method in brief: (§1)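 DENV-2-infected Huh-7 cells (100 TCID50) treated with fluorescent inhibitor at 20 μM; immunostained for DDX3X or NS5 and examined by confocal microscopy over time up to 72 h p.i.; viable cell number and NS5-positive cell number scored.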

[9] = target: T1, ATP-dependent RNA helicase DDX3X; assay: Induction of DDX3X recruitment in human HuH7 cells infected with 100 TCID50 of Dengue virus serotype 2 New Guinea C assessed as colocalization of DDX3X in perinuclear region at 20 uM measured at 6 to 24 hrs post-infection by Alexa fluor 488 dye based confocal microscopy; format: cell-based; conditions: Huh-7
Method in brief: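 Huh-7 cells infected with DENV-2 at 100 TCID50, treated with fluorescent inhibitor at 20 μM; fixed at 0, 6, 12 and 24 h p.i., permeabilized, immunostained for DDX3 or NS5 (Alexa Fluor 568 secondary) and examined by confocal microscopy for colocalization with the probe.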
Target sequence in this assay (O00571 2-662 limits assumed): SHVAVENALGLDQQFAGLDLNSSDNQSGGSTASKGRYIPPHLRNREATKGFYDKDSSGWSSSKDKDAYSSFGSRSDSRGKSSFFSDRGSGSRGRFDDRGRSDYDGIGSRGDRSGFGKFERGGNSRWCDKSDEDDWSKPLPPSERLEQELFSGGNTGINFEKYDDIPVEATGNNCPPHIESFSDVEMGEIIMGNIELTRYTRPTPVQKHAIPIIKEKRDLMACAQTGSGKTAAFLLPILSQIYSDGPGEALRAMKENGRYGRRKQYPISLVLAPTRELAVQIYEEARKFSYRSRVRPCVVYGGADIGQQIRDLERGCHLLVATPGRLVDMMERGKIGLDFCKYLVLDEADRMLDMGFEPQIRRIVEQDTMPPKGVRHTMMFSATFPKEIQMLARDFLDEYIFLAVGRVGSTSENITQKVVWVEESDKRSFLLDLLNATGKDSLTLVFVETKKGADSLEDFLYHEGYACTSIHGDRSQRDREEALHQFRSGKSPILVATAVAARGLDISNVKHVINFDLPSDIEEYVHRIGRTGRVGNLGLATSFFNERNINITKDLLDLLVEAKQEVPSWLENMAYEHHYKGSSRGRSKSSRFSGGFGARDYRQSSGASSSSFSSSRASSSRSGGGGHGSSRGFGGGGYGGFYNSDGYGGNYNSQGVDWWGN

dengue virus type 2 [10] = assay: Antiviral activity against Dengue virus serotype 2 New Guinea C infected at 100 TCID50 in human HuH7 cells assessed as reduction of NS5 positive cells at 20 uM measured at 48 to 72 hrs post-infection by Alexa fluor 488 dye based confocal microscopy; format: functional, organism-based; conditions: Huh-7; method in brief: as §1
dengue virus type 2 [11] = assay: Antiviral activity against Dengue virus serotype 2 New Guinea C infected at 100 TCID50 in human HuH7 cells assessed as cytoplasmic localization of NS5 followed by movement to nucleus at 20 uM measured at 6 hrs post-infection by […]; format: functional, organism-based; conditions: Huh-7
[12] = target: T1, ATP-dependent RNA helicase DDX3X; assay: Induction of DDX3X recruitment in human HuH7 cells infected with 100 TCID50 of Dengue virus serotype 2 New Guinea C assessed as increase in DDX3X expression in perinuclear region at 20 uM measured at 48 to 72 hrs post-infection by Alexa fluor 488 dye based confocal microscopy; format: cell-based; conditions: Huh-7; method in brief: as §1
Target sequence in this assay (O00571 2-662 limits assumed): as above

Structure (SMILES) | IC50 (dengue virus type 2 [1]) [µM] | CC50 at 72 h [2] [µM] | IC50 [3] [µM] | selectivity ratio at 72 h (in vitro; HuH7 cells) | other results
CCCCc1cn(-c2ccc(NC(=O)Nc3ccccc3NS(C)(=O)=O)cc2)nn1 | 2.5 | 35 | 0.06 | 14 | –
CCCCc1cn(-c2ccc(NC(=O)Nc3ccccc3C)cc2)nn1 | 2.55 | – | – | – | –
CCOCc1cn(-c2cccc(S(=O)(=O)Nc3ccccc3C(F)(F)F)c2)nn1 | 2.6 | 150 | – | – | Activity (dengue virus type 2 [4]): Active; Activity (dengue virus type 2 [5]): Active; Activity (dengue virus type 2 [6]): Active; Activity (dengue virus type 2 [7]): Active
O=C(Nc1ccc(-n2cc(CF)nn2)cc1)Nc1ccccc1C(F)(F)F | – | – | 2.2 | – | –
CCCCc1cn(-c2ccc(NC(=O)Nc3cccc(F)c3)cc2)nn1 | 10.5 | 200 | 0.6 | 19 | –
CC(C)CCc1cn(-c2ccc(NC(=O)Nc3cccc(F)c3)cc2)nn1 | 2.5 | 200 | – | 80 | –
CCCCc1cn(-c2cccc(S(=O)(=O)Nc3ccccc3O)c2)nn1 | 1.6 | 150 | 0.4 | – | –
CCOCc1cn(-c2cccc(S(=O)(=O)Nc3cccc(C(=O)OCC)c3)c2)nn1 | 4.3 | 100 | 0.005 | 23.2 | –
CC(C)OC(=O)[C@H](C)N[P@](=O)(OC[C@H]1O[C@@H](n2ccc(=O)[nH]c2=O)[C@](C)(F)[C@@H]1O)Oc1ccccc1 [SOFOSBUVIR] | 3.8 | 200 | – | 52.6 | –
CCCCc1cn(-c2cccc(S(=O)(=O)Nc3ccccc3C(F)(F)F)c2)nn1 | 6.1 | 18 | – | 3 | –
COc1cc(NC(=O)Nc2ccccc2C(F)(F)F)ccc1-n1cc(CCC(C)C)nn1 | – | – | 0.3 | – | –
CCCCc1cn(-c2cccc(S(=O)(=O)Nc3ccccc3OC)c2)nn1 | 6.3 | 79 | 0.18 | – | –
CC(=O)CCc1cn(-c2ccc(NC(=O)Nc3cccc(F)c3)cc2)nn1 | 0.3 | 20 | 2.4 | 64.7 | –
CCCCc1cn(-c2cccc(S(=O)(=O)Nc3cccc4cnccc34)c2)nn1 | 2.3 | 30 | 0.12 | – | –
CCCC(C)C(F)c1cn(-c2ccc(NC(=O)Nc3ccccc3C(F)(F)F)cc2)nn1 (stereo not given) | – | – | 1.05 | – | –
O=C1OC2(c3ccc(O)cc3Oc3cc(O)ccc32)c2cc(NC(=S)NCCOCc3cn(-c4cccc(S(=O)(=O)Nc5ccccc5C(F)(F)F)c4)nn3)ccc21 | 28.2 | 140 | – | – | Activity (dengue virus type 2 [8]): Active; Activity [9]: Active; Activity (dengue virus type 2 [10]): Active; Activity (dengue virus type 2 [11]): Active; Activity [12]: Active
CCOCc1cn(-c2cccc(S(=O)(=O)Nc3cccc(C(=O)O)c3)c2)nn1 | > 7 | 7 | – | – | –
CCOCc1cn(-c2cccc(S(=O)(=O)Nc3ccccc3NS(C)(=O)=O)c2)nn1 | 8.3 | 87 | 0.08 | 10.5 | –
CCOCc1cn(-c2ccc(NC(=O)Nc3cccc(F)c3)cc2)nn1 | > 145 | 145 | 21.2 | – | –
NC(=O)c1ncn([C@@H]2O[C@H](CO)[C@@H](O)[C@H]2O)n1 [RIBAVIRIN] | 4 | 100 | – | – | selectivity ratio at 72 h (in vitro): 25
Cc1ccccc1NC(=O)Nc1ccc(-n2cc(CCC(C)C)nn2)cc1 | 1.4 | 170 | 0.17 | 121 | –
COc1cc(-n2cc(CCC(C)C)nn2)ccc1NC(=O)Nc1ccccc1C(F)(F)F | – | – | 1.05 | – | –
CC(C)CCc1cn(-c2ccc(NC(=O)Nc3ccc(F)cc3)cc2)nn1 | – | – | 1.9 | – | –
CC(C)CCc1cn(-c2ccc(NC(=O)Nc3ccccc3F)cc2)nn1 | 0.9 | 200 | – | 222 | –
CCCCCCc1cn(-c2ccc(NC(=O)Nc3ccccc3C(F)(F)F)cc2)nn1 | 2.7 | 170 | 0.3 | 62.9 | –
CCOCc1cn(-c2cccc(S(=O)(=O)Nc3ccccc3N3CCOCC3)c2)nn1 | 5.3 | 100 | 0.06 | 18.9 | –

— ChEMBL document CHEMBL4613314, “Exploring the Implication of DDX3X in DENV Infection: Discovery of the First-in-Class DDX3X Fluorescent Inhibitor” (ACS Med Chem Lett, 2020)
